The text below walks through data of ChEMBL document CHEMBL4251567 (Eur J Med Chem, 2018).

Usually IC50 stands for the concentration at which inhibition is half-maximal.

Molecules are shown by their SMILES.

Test [1] deals with Histone deacetylase 3 (Homo sapiens) (UniProt O15379). The test is described as follows: Inhibition of HDAC3 in human HeLa-S3 cell lysates assessed as remaining activity at 2 x 10^-5 M preincubated for 15 mins followed by HDAC-Glo substrate addition measured after 30 to 40 mins by […] relative to control. In outline: (§1)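 Antibody-capture (ELISA-type) assay: HDAC antibody coated in carbonate/bicarbonate buffer pH 9.4, wells blocked with 5% milk in TBST. HeLa-S3 lysate added at 1 mg/mL for HDAC3, 1 h at 4 °C, then washed. Inhibitor in DMSO preincubated 15 min at RT in HDAC-Glo buffer. HDAC-Glo reagent added, luminescence read after 30-40 min. Concentrations are final. Background = no-antibody well; activity given as % of DMSO control.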
Sequence of Histone deacetylase 3 (Homo sapiens) (O15379 whole entry): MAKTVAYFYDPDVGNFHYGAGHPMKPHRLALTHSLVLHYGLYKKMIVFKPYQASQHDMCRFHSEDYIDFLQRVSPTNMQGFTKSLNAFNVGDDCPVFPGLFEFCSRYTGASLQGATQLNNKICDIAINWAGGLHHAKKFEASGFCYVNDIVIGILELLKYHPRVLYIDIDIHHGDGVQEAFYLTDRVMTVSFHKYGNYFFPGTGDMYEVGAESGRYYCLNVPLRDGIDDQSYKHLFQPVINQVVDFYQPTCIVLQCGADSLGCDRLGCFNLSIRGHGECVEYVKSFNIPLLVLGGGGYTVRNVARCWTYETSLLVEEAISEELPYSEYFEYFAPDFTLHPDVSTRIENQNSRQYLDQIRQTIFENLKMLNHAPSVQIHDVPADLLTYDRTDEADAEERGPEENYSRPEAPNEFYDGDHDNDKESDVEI

The target of test [2] is Histone deacetylase 2 (Homo sapiens) (UniProt Q92769). As to the kind of experiment: Inhibition of HDAC2 in human HeLa-S3 cell lysates assessed as remaining activity at 8 x 10^-5 M preincubated for 15 mins followed by HDAC-Glo substrate addition measured after 30 to 40 mins by […] relative to control. In outline:
(§2)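 Same antibody-capture format as the other class I isoforms. HeLa-S3 lysate added at 100 μg/mL for HDAC1 and HDAC2, 1 h at 4 °C, then washed. Inhibitor in DMSO preincubated 15 min at RT; HDAC-Glo reagent added and luminescence read after 30-40 min. Concentrations are final. Signal corrected against a well without antibody; activity expressed as % of DMSO control.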

The target is the same in test [3]. The test is described as follows: Inhibition of HDAC2 in human HeLa-S3 cell lysates assessed as remaining activity at 1.6 x 10^-4 M preincubated for 15 mins followed by HDAC-Glo substrate addition measured after 30 to 40 mins by […] relative to control. In a few lines:
as §2

Test [4] concerns the target Histone deacetylase 1 (Homo sapiens) (UniProt Q13547). As to the kind of experiment: Inhibition of HDAC1 in human HeLa-S3 cell lysates assessed as remaining activity at 1.6 x 10^-4 M preincubated for 15 mins followed by HDAC-Glo substrate addition measured after 30 to 40 mins by […] relative to control. In outline: (§3)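 HDAC1 was captured from HeLa-S3 lysate (100 μg/mL) onto wells precoated with anti-HDAC1 antibody (10 μg/mL, carbonate buffer pH 9.4) and milk-blocked, 1 h at 4 °C, then washed. Inhibitor in DMSO was added in HDAC-Glo buffer for 15 min at room temperature. HDAC-Glo reagent was added and luminescence read after 30-40 min. Concentrations are final. No-antibody background subtracted; % of DMSO control.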

Test [5] has the same target. The test is described as follows: Inhibition of HDAC1 in human HeLa-S3 cell lysates assessed as remaining activity at 1 x 10^-5 M preincubated for 15 mins followed by HDAC-Glo substrate addition measured after 30 to 40 mins by fluorimetric method relative to control. In outline:
as §3

In test [6] the target is Histone deacetylase 3 (Homo sapiens) (UniProt O15379). As to the kind of experiment: Inhibition of HDAC3 in human HeLa-S3 cell lysates assessed as remaining activity at 8 x 10^-5 M preincubated for 15 mins followed by HDAC-Glo substrate addition measured after 30 to 40 mins by […] relative to control. In outline: as §1
Test [7] has the same target. The test is described as follows: Inhibition of HDAC3 in human HeLa-S3 cell lysates assessed as remaining activity at 1.6 x 10^-4 M preincubated for 15 mins followed by HDAC-Glo substrate addition measured after 30 to 40 mins by […] relative to control. In a few lines:
as §1

For test [8] the target is unchanged. As to the kind of experiment: Inhibition of HDAC3 in human HeLa-S3 cell lysates assessed as remaining activity at 1 x 10^-5 M preincubated for 15 mins followed by HDAC-Glo substrate addition measured after 30 to 40 mins by […] relative to control. In outline: as §1
The target of test [9] is T1, Histone deacetylase (Homo sapiens) (UniProt Q13547+O15379+Q9UBN7+Q92769+Q9UQL6+Q8WUI4+Q9BY41+Q96DB2+P56524+Q9UKV0+Q969S8). As to the kind of experiment: Inhibition of HDAC in human HeLa-S3 cell lysates assessed as residual activity at 2 x 10^-4 M preincubated for 15 mins followed by HDAC-Glo substrate addition measured after 35 mins by fluorimetric method relative to control. Format: protein assay. In a few lines: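 Lysate (1 μg total protein) in HDAC-Glo buffer was preincubated with inhibitor in DMSO for 15 min at room temperature. HDAC-Glo substrate/developer reagent was added and luminescence read after 35 min. Concentrations are final. Signal corrected for a no-lysate blank; % of DMSO control.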

Test [10] has as its system U-937. The test is described as follows: Cytotoxicity against human U937 cells assessed as cell viability at 4 x 10^-6 M after 44 hrs by MTT assay relative to control. The format is functional. To be noted: U-937, 44 h, read-out: Activity.
The target in test [11] is Histone deacetylase 2 (Homo sapiens) (UniProt Q92769). The test is described as follows: Inhibition of HDAC2 in human HeLa-S3 cell lysates assessed as remaining activity at 4 x 10^-5 M preincubated for 15 mins followed by HDAC-Glo substrate addition measured after 30 to 40 mins by […] relative to control. In a few lines:
as §2

The test system of test [12] is U-937. As to the kind of experiment: Cytotoxicity against human U937 cells assessed as cell viability at 8 x 10^-6 M after 44 hrs by MTT assay relative to control. The format is functional. To be noted: U-937, 44 h, read-out: Activity. In general terms: Tetrazolium dyes change colour on reduction, which living cells bring about.
The target of test [13] is Histone deacetylase 1 (Homo sapiens) (UniProt Q13547). The test is described as follows: Inhibition of HDAC1 in human HeLa-S3 cell lysates assessed as remaining activity at 4 x 10^-5 M preincubated for 15 mins followed by HDAC-Glo substrate addition measured after 30 to 40 mins by […] relative to control. In a few lines:
as §3

For test [14] the target is unchanged. The test is described as follows: Inhibition of HDAC1 in human HeLa-S3 cell lysates assessed as remaining activity at 8 x 10^-5 M preincubated for 15 mins followed by HDAC-Glo substrate addition measured after 30 to 40 mins by […] relative to control.
In another test the target is Histone deacetylase. The test is described as follows: Inhibition of HDAC in human HeLa-S3 cell lysates preincubated for 15 mins followed by HDAC-Glo substrate addition measured after 35 mins by fluorimetric method. Format: protein assay.
Test [15] addresses Histone deacetylase 3 (Homo sapiens) (UniProt O15379). As to the kind of experiment: Inhibition of HDAC3 in human HeLa-S3 cell lysates assessed as remaining activity at 4 x 10^-5 M preincubated for 15 mins followed by HDAC-Glo substrate addition measured after 30 to 40 mins by […] relative to control. In a few lines: as §1
Test [16] deals with U-937. The test is described as follows: Cytotoxicity against human U937 cells assessed as cell viability at 2 x 10^-6 M after 44 hrs by MTT assay relative to control. The format is functional. Particulars: U-937, 44 h, read-out: Activity.
The target of test [17] is Histone deacetylase 2 (Homo sapiens) (UniProt Q92769). The test is described as follows: Inhibition of HDAC2 in human HeLa-S3 cell lysates assessed as remaining activity at 2 x 10^-5 M preincubated for 15 mins followed by HDAC-Glo substrate addition measured after 30 to 40 mins by fluorimetric method relative to control. In a few lines: as §2
Sequence of Histone deacetylase 2 (Homo sapiens) (Q92769 whole entry, canonical isoform): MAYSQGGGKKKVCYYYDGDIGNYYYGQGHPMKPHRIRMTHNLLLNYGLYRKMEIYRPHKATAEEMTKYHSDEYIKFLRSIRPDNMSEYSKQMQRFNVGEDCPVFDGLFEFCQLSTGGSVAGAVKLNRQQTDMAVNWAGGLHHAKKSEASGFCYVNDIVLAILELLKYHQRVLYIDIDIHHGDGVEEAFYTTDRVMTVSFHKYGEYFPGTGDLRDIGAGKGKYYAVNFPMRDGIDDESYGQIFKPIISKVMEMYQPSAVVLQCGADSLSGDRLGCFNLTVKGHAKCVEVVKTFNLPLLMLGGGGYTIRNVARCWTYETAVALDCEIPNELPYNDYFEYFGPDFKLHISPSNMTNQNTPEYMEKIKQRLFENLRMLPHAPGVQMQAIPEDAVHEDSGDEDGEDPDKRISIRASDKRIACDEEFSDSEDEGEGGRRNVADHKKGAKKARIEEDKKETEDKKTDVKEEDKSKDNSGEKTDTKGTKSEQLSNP
The target in test [18] is Histone deacetylase 1 (Homo sapiens) (UniProt Q13547). As to the kind of experiment: Inhibition of HDAC1 in human HeLa-S3 cell lysates assessed as remaining activity at 2 x 10^-5 M preincubated for 15 mins followed by HDAC-Glo substrate addition measured after 30 to 40 mins by […] relative to control. In outline: as §3
Sequence of Histone deacetylase 1 (Homo sapiens) (Q13547 whole entry): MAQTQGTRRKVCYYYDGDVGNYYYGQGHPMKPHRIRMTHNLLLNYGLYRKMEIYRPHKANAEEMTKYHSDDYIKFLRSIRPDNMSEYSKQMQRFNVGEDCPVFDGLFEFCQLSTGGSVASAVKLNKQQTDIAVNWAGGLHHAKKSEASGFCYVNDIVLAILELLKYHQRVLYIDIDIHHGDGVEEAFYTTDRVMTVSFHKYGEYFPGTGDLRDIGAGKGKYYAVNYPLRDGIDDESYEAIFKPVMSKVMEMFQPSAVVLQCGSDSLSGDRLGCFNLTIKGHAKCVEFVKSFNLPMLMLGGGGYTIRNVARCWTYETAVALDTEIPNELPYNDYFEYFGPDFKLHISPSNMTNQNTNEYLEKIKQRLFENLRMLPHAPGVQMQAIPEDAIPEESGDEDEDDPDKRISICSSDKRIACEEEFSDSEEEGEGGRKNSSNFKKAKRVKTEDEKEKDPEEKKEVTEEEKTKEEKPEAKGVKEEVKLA
For a further test, the system named is Jurkat. As to the kind of experiment: Cytotoxicity against human Jurkat cells assessed as cell viability at 1 uM after 44 hrs by MTT assay relative to control. Format: functional. Particulars: read-out: Activity.
Test [19] deals with T1, Histone deacetylase (Homo sapiens). The test is described as follows: Inhibition of HDAC in human HeLa-S3 cell lysates assessed as residual activity at 1 x 10^-4 M preincubated for 15 mins followed by HDAC-Glo substrate addition measured after 35 mins by […] relative to control. Format: protein assay.

Regarding `O=C(CCC(CCCC(=O)Nc1ccccc1)Cc1ccccc1)NO` (racemic), the Activity came out at 63% in [1]; 27% in [2]; 20% in [3]; 16% in [4]; 75% in [5]; 33% in [6]. Besides, the Activity in test [7] was 19%; in [8], 87%; in test [9], 19%; in test [11] it was 47%; in test [13], 44%; in test [14] it was 27%. Further, the Activity in [15] stood at 55%; in test [17] it was 60%; in test [18] it was 58%; in test [19], 35%. In addition, the viability at 4 µM in the test on U-937 [10] was 74%. Moreover, in the test with U-937 [12], the viability at 8 µM is 80%. At Histone deacetylase, this compound showed an IC50 of 62 µM. Moreover, the viability at 2 µM in the test with U-937 [16] was 80%. Further, the viability at 1 µM in the test with Jurkat turned out to be 89%.
For `O=C(CC[C@H](CCCC(=O)Nc1ccccc1)Cc1ccccc1)NO`, the Activity in test [1] is 67%; in test [2], 37%; in [3], 22%; in test [4], 17%; in [5], 84%; in test [6], 33%. Besides, the Activity in test [7] stood at 15%; in [8], 76%; in test [11], 56%; in test [13], 50%; in [14], 32%; in test [15] it was 48%. The Activity in test [17] was determined as 74%; in [18] it was 68%.
With `CCC(CCCC(=O)Nc1ccccc1)CCC(=O)NO` (configuration not stated), the IC50 against Histone deacetylase is 14 µM.
For the compound `CCCCCCC(CCCC(=O)Nc1ccccc1)CCC(=O)NO` (configuration not stated), the Activity in test [1] was determined as 56%; in test [2] it was 31%; in [3], 16%; in [4], 13%; in test [5] it was 83%; in [6], 25%. Moreover, the Activity in test [7] turned out to be 5%; in test [8], 88%; in [9], 21%; in test [11], 46%; in test [13], 46%; in [14], 26%. The Activity in test [15] stood at 42%; in [17], 73%; in [18] it was 67%; in test [19] it was 35%. Moreover, the viability at 4 µM in the test on U-937 [10] is 108%. In addition, in the test on U-937 [12], the viability at 8 µM is 102%. The IC50 against Histone deacetylase turned out to be 60 µM. Besides, the viability at 2 µM in the test on U-937 [16] came out at 106%. Also, in the test on Jurkat, the viability at 1 µM was 69%.
